Usually mortality stands for the percentage killed.

The record followed here is ChEMBL document CHEMBL3046131, “Synthesis and quantitative structure-activity relationship (QSAR) study of novel isoxazoline and oxime derivatives of podophyllotoxin as insecticidal agents” (2012).

Holding throughout (assay type): functional
The subject of experiment [1] is Mythimna separata. Description: Insecticidal activity against pre-third-instar larvae of Mythimna separata (Oriental armyworm) in wheat leaves at 1 mg/mL after 33 days by leaf-dipping method. Conditions: 792 h. An outline of the steps:
(§1)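 Compounds dissolved in acetone at 1 mg/mL. Fresh wheat leaves dipped 3 s, then dried at room conditions. Acetone-only leaves served as blank control and toosendanin as positive control. Ten larvae per dish fed treated leaves, replenished when consumed, for 48 h. Untreated fresh leaves were then given until adult emergence. Held at 25 ± 2 °C, 65−80% RH, 12 h/12 h light/dark. Activity calculated by formula.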

In experiment [2] the test system is Mythimna separata. Kind of experiment: Insecticidal activity against pre-third-instar larvae of Mythimna separata (Oriental armyworm) in wheat leaves at 1 mg/mL after 5 days by leaf-dipping method. The note with it: 120 h. The method, boiled down: as §1
For experiment [3], the system named is Mythimna separata. Description: Insecticidal activity against pre-third-instar larvae of Mythimna separata (Oriental armyworm) in wheat leaves at 1 mg/mL after 20 days by leaf-dipping method. Conditions: 480 h. The method, boiled down: as §1

On to `CCOC(=O)[C@@H]1[C@H](c2cc(OC)c(OC)c(OC)c2)c2cc3c(cc2C2=NOC[C@H]21)OCO3`, for which the mortality at 1000 µg/mL in the experiment with Mythimna separata [1] is 44.8%; in the experiment with Mythimna separata [2], 20%; in the experiment with Mythimna separata [3] it was 31%.

Turning to `COc1ccc(COC(=O)[C@@H]2[C@H](c3cc(OC)c(OC)c(OC)c3)c3cc4c(cc3C3=NOC[C@H]32)OCO4)cc1`, the results for the mortality at 1000 µg/mL in the experiment with Mythimna separata [1], with Mythimna separata [2] and in the experiment with Mythimna separata [3] were 44.8%, 26.7% and 37.9%, respectively.

For `COc1cc([C@@H]2c3cc4c(cc3C(=O)[C@H]3COC(=O)[C@@H]23)OCO4)cc(OC)c1OC` [PICROPODOPHYLLONE], the mortality at 1000 µg/mL in the experiment with Mythimna separata [1] amounted to 27.6%; in the experiment on Mythimna separata [3] it was 20.7%.

For `CCCC(=O)OC[C@@H]1[C@H](c2cc(OC)c(OC)c(OC)c2)c2cc3c(cc2C2=NOC[C@H]21)OCO3`, the figures for the mortality at 1000 µg/mL with Mythimna separata [1], in the experiment with Mythimna separata [2] and in the experiment on Mythimna separata [3] were 34.5%, 6.7% and 13.8%, respectively.

Turning to `COc1cc([C@@H]2c3cc4c(cc3/C(=N\O)[C@H]3COC(=O)[C@H]23)OCO4)cc(OC)c1OC`, the results for the mortality at 1000 µg/mL in the experiment on Mythimna separata [1], in the experiment with Mythimna separata [2] and in the experiment with Mythimna separata [3] were 34.5%, 10% and 24.1%, respectively.

For `COc1cc([C@@H]2c3cc4c(cc3C3=NOC[C@H]3[C@@H]2C(=O)OCc2cccc(F)c2)OCO4)cc(OC)c1OC`, the mortality at 1000 µg/mL is 34.5% in the experiment with Mythimna separata [1], 23.3% with Mythimna separata [2] and 34.5% with Mythimna separata [3].

With `COc1cc([C@@H]2c3cc4c(cc3/C(=N/OS(=O)(=O)c3ccccc3)[C@H]3COC(=O)[C@@H]23)OCO4)cc(OC)c1OC`, the mortality at 1000 µg/mL is 24.1% in the experiment on Mythimna separata [1], 0% in the experiment with Mythimna separata [2] and 6.9% in the experiment on Mythimna separata [3].

Take `COc1cc([C@@H]2c3cc4c(cc3/C(=N/OS(=O)(=O)c3ccc(Cl)c([N+](=O)[O-])c3)[C@H]3COC(=O)[C@@H]23)OCO4)cc(OC)c1OC`: the mortality at 1000 µg/mL in the experiment with Mythimna separata [1] was 13.8%; in the experiment on Mythimna separata [2], 0%; in the experiment on Mythimna separata [3], 3.5%.

As to `COc1cc([C@@H]2c3cc4c(cc3C3=NOC[C@H]3[C@@H]2C(=O)O)OCO4)cc(OC)c1OC`, the values for the mortality at 1000 µg/mL with Mythimna separata [1], with Mythimna separata [2] and with Mythimna separata [3] were 41.4%, 20% and 31%, respectively.

Regarding `COC(=O)[C@@H]1[C@H](c2cc(OC)c(OC)c(OC)c2)c2cc3c(cc2C2=NOC[C@H]21)OCO3`, the mortality at 1000 µg/mL in the experiment with Mythimna separata [1] is 41.4%; in the experiment with Mythimna separata [2] it was 23.3%; with Mythimna separata [3], 31%.

Turning to `COc1cc([C@@H]2c3cc4c(cc3C3=NOC[C@H]3[C@@H]2C(=O)OCCc2ccccc2)OCO4)cc(OC)c1OC`, the mortality at 1000 µg/mL is 41.4% in the experiment on Mythimna separata [1], 20% in the experiment with Mythimna separata [2] and 27.6% in the experiment with Mythimna separata [3].

Take `CCc1ccc(S(=O)(=O)O/N=C2/c3cc4c(cc3[C@@H](c3cc(OC)c(OC)c(OC)c3)[C@@H]3C(=O)OC[C@H]23)OCO4)cc1`: the mortality at 1000 µg/mL with Mythimna separata [1] was 27.6%; in the experiment with Mythimna separata [2] it was 3.3%; in the experiment with Mythimna separata [3], 17.2%.

For the molecule `COc1cc([C@@H]2c3cc4c(cc3/C(=N/OS(C)(=O)=O)[C@H]3COC(=O)[C@@H]23)OCO4)cc(OC)c1OC`, the mortality at 1000 µg/mL in the experiment with Mythimna separata [1] came to 24.1%; with Mythimna separata [2] it was 0%; with Mythimna separata [3] it was 17.2%.

`COc1cc([C@@H]2c3cc4c(cc3C3=NOC[C@H]3[C@@H]2COC(=O)c2cccc(F)c2)OCO4)cc(OC)c1OC`: the mortality at 1000 µg/mL with Mythimna separata [1] came to 55.2%; with Mythimna separata [2], 23.3%; in the experiment with Mythimna separata [3] it was 34.5%.

Take `CCCCNC(=O)[C@@H]1[C@H](c2cc(OC)c(OC)c(OC)c2)c2cc3c(cc2C2=NOC[C@H]21)OCO3`: the values for the mortality at 1000 µg/mL in the experiment with Mythimna separata [1], in the experiment on Mythimna separata [2] and in the experiment on Mythimna separata [3] were 10.3%, 0% and 0%, respectively.

Consider `COc1cc([C@@H]2c3cc4c(cc3C(=O)[C@H]3COC(=O)[C@H]23)OCO4)cc(OC)c1OC` [PODOPHYLLOTOXONE], for which the values for the mortality at 1000 µg/mL with Mythimna separata [1], in the experiment on Mythimna separata [2] and in the experiment on Mythimna separata [3] were 17.2%, 6.7% and 3.5%, respectively.

In the case of `CCCCOC(=O)[C@@H]1[C@H](c2cc(OC)c(OC)c(OC)c2)c2cc3c(cc2C2=NOC[C@H]21)OCO3`, the mortality at 1000 µg/mL in the experiment on Mythimna separata [1] turned out to be 58.6%; in the experiment on Mythimna separata [2], 23.3%; in the experiment with Mythimna separata [3], 34.5%.

For the molecule `COc1cc([C@@H]2c3cc4c(cc3C3=NOC[C@H]3[C@@H]2COC(=O)c2ccc([N+](=O)[O-])cc2)OCO4)cc(OC)c1OC`, the mortality at 1000 µg/mL with Mythimna separata [1] is 58.6%; with Mythimna separata [2], 26.7%; with Mythimna separata [3] it was 37.9%.

Take `COc1cc([C@@H]2c3cc4c(cc3/C(=N/OS(=O)(=O)c3ccc(C)cc3)[C@H]3COC(=O)[C@@H]23)OCO4)cc(OC)c1OC`: the mortality at 1000 µg/mL was found to be 44.8% with Mythimna separata [1], 20% with Mythimna separata [2] and 34.5% with Mythimna separata [3].

On to `COc1ccc(S(=O)(=O)O/N=C2/c3cc4c(cc3[C@@H](c3cc(OC)c(OC)c(OC)c3)[C@@H]3C(=O)OC[C@H]23)OCO4)cc1`, for which the mortality at 1000 µg/mL in the experiment with Mythimna separata [1] is 24.1%; in the experiment on Mythimna separata [2], 0%; in the experiment on Mythimna separata [3], 3.5%.

Regarding `COc1cc([C@@H]2c3cc4c(cc3/C(=N/OS(=O)(=O)c3ccc(Cl)cc3)[C@H]3COC(=O)[C@@H]23)OCO4)cc(OC)c1OC`, the mortality at 1000 µg/mL with Mythimna separata [1] worked out at 55.2%; in the experiment on Mythimna separata [2], 26.7%; with Mythimna separata [3], 37.9%.

In the case of `COc1cc([C@@H]2c3cc4c(cc3/C(=N/OS(=O)(=O)c3cccc([N+](=O)[O-])c3)[C@H]3COC(=O)[C@@H]23)OCO4)cc(OC)c1OC`, the mortality at 1000 µg/mL amounted to 13.8% in the experiment on Mythimna separata [1], 0% in the experiment on Mythimna separata [2] and 3.5% in the experiment on Mythimna separata [3].

Consider `COc1cc([C@@H]2c3cc4c(cc3C3=NOC[C@H]3[C@@H]2COC=O)OCO4)cc(OC)c1OC`, for which the results for the mortality at 1000 µg/mL in the experiment with Mythimna separata [1], in the experiment with Mythimna separata [2] and with Mythimna separata [3] were 24.1%, 0% and 10.3%, respectively.

Consider `COc1cc([C@@H]2c3cc4c(cc3/C(=N/O)[C@H]3COC(=O)[C@@H]23)OCO4)cc(OC)c1OC`, for which the mortality at 1000 µg/mL in the experiment on Mythimna separata [1] turned out to be 17.2%; in the experiment on Mythimna separata [2] it was 0%; in the experiment on Mythimna separata [3], 6.9%.

`CCCCCCCCOC(=O)[C@@H]1[C@H](c2cc(OC)c(OC)c(OC)c2)c2cc3c(cc2C2=NOC[C@H]21)OCO3`: the figures for the mortality at 1000 µg/mL with Mythimna separata [1], in the experiment with Mythimna separata [2] and in the experiment on Mythimna separata [3] were 37.9%, 30% and 34.5%, respectively.

`COc1ccc(C(=O)OC[C@@H]2[C@H](c3cc(OC)c(OC)c(OC)c3)c3cc4c(cc3C3=NOC[C@H]32)OCO4)cc1`: the mortality at 1000 µg/mL turned out to be 37.9% in the experiment on Mythimna separata [1], 6.7% in the experiment on Mythimna separata [2] and 13.8% in the experiment with Mythimna separata [3].

As for `COc1cc([C@@H]2c3cc4c(cc3C3=NOC[C@H]3[C@@H]2C(=O)OCc2ccccc2)OCO4)cc(OC)c1OC`, the values for the mortality at 1000 µg/mL in the experiment on Mythimna separata [1], with Mythimna separata [2] and in the experiment on Mythimna separata [3] were 37.9%, 23.3% and 31%, respectively.

Consider `COc1cc([C@@H]2c3cc4c(cc3/C(=N/OS(=O)(=O)c3ccc(Br)cc3)[C@H]3COC(=O)[C@@H]23)OCO4)cc(OC)c1OC`, for which the mortality at 1000 µg/mL came to 27.6% in the experiment with Mythimna separata [1], 0% with Mythimna separata [2] and 10.3% in the experiment on Mythimna separata [3].

For the molecule `CCCCCCCC(=O)OC[C@@H]1[C@H](c2cc(OC)c(OC)c(OC)c2)c2cc3c(cc2C2=NOC[C@H]21)OCO3`, the mortality at 1000 µg/mL in the experiment on Mythimna separata [1] amounted to 17.2%; in the experiment on Mythimna separata [2], 0%; in the experiment on Mythimna separata [3], 6.9%.

Regarding `COc1cc([C@@H]2c3cc4c(cc3C3=NOC[C@H]3[C@@H]2COC(=O)c2ccccc2)OCO4)cc(OC)c1OC`, the mortality at 1000 µg/mL came to 41.4% with Mythimna separata [1], 26.7% in the experiment with Mythimna separata [2] and 27.6% in the experiment with Mythimna separata [3].

As for `CC(=O)O[C@@H]1C[C@H](O)[C@@]23CO[C@@H](O)[C@]1(C)[C@@H]2C[C@@H](O)[C@]1(C)[C@@H]3C(=O)[C@H](OC(C)=O)[C@@]2(C)[C@H](c3ccoc3)C[C@H]3O[C@]321` [TOOSENDANIN], the mortality at 1000 µg/mL is 44.8% with Mythimna separata [1], 6.7% in the experiment with Mythimna separata [2] and 13.8% with Mythimna separata [3].

Regarding `COc1cc([C@@H]2c3cc4c(cc3C3=NOC[C@H]3[C@@H]2CO)OCO4)cc(OC)c1OC` [ISOXAZOLOPODOPHYLLOL], the values for the mortality at 1000 µg/mL with Mythimna separata [1], in the experiment with Mythimna separata [2] and in the experiment on Mythimna separata [3] were 37.9%, 20% and 20.7%, respectively.

In the case of `COc1cc([C@@H]2c3cc4c(cc3[C@H](O)[C@H]3COC(=O)[C@H]23)OCO4)cc(OC)c1OC` [PODOFILOX], the mortality at 1000 µg/mL in the experiment with Mythimna separata [1] was determined as 37.9%; with Mythimna separata [2] it was 3.3%; with Mythimna separata [3] it was 10.3%.

With `COc1cc([C@@H]2c3cc4c(cc3C3=NOC[C@H]3[C@@H]2C(=O)OCc2ccc([N+](=O)[O-])cc2)OCO4)cc(OC)c1OC`, the values for the mortality at 1000 µg/mL in the experiment on Mythimna separata [1], in the experiment with Mythimna separata [2] and with Mythimna separata [3] were 27.6%, 23.3% and 24.1%, respectively.

Take `COc1cc([C@@H]2c3cc4c(cc3C3=NOC[C@H]3[C@@H]2COC(=O)Cc2ccccc2)OCO4)cc(OC)c1OC`: the mortality at 1000 µg/mL with Mythimna separata [1] was 20.7%; with Mythimna separata [2] it was 6.7%; with Mythimna separata [3], 6.9%.
